Activity calls are given as the source filed them.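 Rule for the calls, unless noted: active = GFP response above 150% of the DMSO level; inconclusive = fewer than 70 events counted for a yeast strain; inactive = the rest.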

A short description of assay [1]: hit retest on RPL19A-GFP reporter strain – cell-based, S. cerevisiae, flow cytometry, cherry picks, mother/daughter gates, confirmation (AID 2270;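 active = GFP response below 50% of the DMSO control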). The conditions noted are these: 3 h, at 10 µM, stronger effect = lower value, 100 = same GFP as DMSO wells. (Flow cytometry measures light scatter and fluorescence of single cells or particles in a stream.)
Assay [2] is described as follows: yeast TOR pathway reporter LAP4-GFP change – cell-based, cherry picks, flow cytometry, mother/daughter gates, confirmation (AID 2271;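 active = GFP response above 150% of the DMSO control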;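 note: ratio of sample to DMSO plate mean so 100% equals DMSO level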). The conditions noted are these: S. cerevisiae LAP4-GFP strain, 3 h, at 10 µM, stronger effect = higher value, 100 means same as DMSO control. In a few lines:
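Material – Alexa Fluor 633-labelled Saccharomyces cerevisiae GFP-fusion strain, single-plex · Incubation – compound exposure 3 h at 30 °C, end-over-end rotation · Measured by – GFP by flow cytometry · Measure – median GFP fluorescence as percent of plate-mean DMSO wells · Control set – positive rapamycin (400 ng/mL), negative DMSO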

The nature of assay [3]: TOR pathway reporter MEP2-GFP, retest of hits – S. cerevisiae, flow cytometry GFP, cherry picks, confirmation (AID 2272;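 active = GFP response above 150% of the DMSO control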;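 note: ratio of well signal to plate DMSO mean so 100% equals DMSO level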). The following applies: S. cerevisiae MEP2-GFP strain, 3 h, at 10 µM, stronger effect = higher value.
A short description of assay [4]: yeast AGP1-GFP fluorescence change, single-dose – cell-based, flow cytometry, S. cerevisiae, cherry picks, confirmation (AID 2273).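 Note: median GFP channel fluorescence over the whole cell population gate.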 The following applies: S. cerevisiae AGP1-GFP strain, 3 h, at 10 µM.
Assay [5] in a line: TOR pathway CIT2 reporter hit retest – S. cerevisiae, GFP fusion, cherry picks, mother/daughter gates, confirmation (AID 2274). The following applies: S. cerevisiae CIT2-GFP strain, flow cytometry, 3 h, at 10 µM, stronger effect = higher value.
The mark [6] stands for this setting: measured here: daughter cell gate.
The mark [7] stands for this setting: measured here: mother cell gate.
Setting [8] is: measured here: daughter cell gate response.
Setting [9] is: measured here: mother cell gate response.

`Cc1ccc(/C=C/C(=O)NC2CCCCCCC2)o1`: the GFP response vs DMSO in assay [1] was 98.8% (inactive); in assay [1] (setting [6]), 99.4%; in assay [1] (setting [7]), 98.2%; in assay [3] it was 102% (inactive). Further, the GFP response relative to DMSO was 125% (inactive) in assay [2], 120% in assay [2] (setting [8]) and 130% in assay [2] (setting [9]). For the same molecule, the GFP response, % of DMSO in assay [4] was 90.8% (inactive); in assay [5] it was 101% (inactive); in assay [5] (setting [6]) it was 105%; in assay [5] (setting [7]), 97.3%.
As for `Cc1ccc(C(c2cc(Cl)c3cccnc3c2O)N2CCN(C)CC2)cc1` (stereo unspecified), the GFP response vs DMSO in assay [1] is 81.4% (inactive); in assay [1] (setting [6]), 94.4%; in assay [1] (setting [7]), 67.7%; in assay [3], 116% (inactive). The GFP response relative to DMSO in assay [2] is 184% (active); in assay [2] (setting [8]) it was 141%; in assay [2] (setting [9]) it was 208%. The GFP response, % of DMSO in assay [4] was 95.9% (inactive); in assay [5] it was 119% (inactive); in assay [5] (setting [6]), 97.4%; in assay [5] (setting [7]), 113%.
On to `O=C1CC(Sc2nnc(-c3ccccc3)o2)C(=O)N1c1ccccc1` (stereo unspecified), for which the GFP response vs DMSO in assay [1] is 99.9% (inactive); in assay [1] (setting [6]), 98.7%; in assay [1] (setting [7]) it was 100%; in assay [3], 102% (inactive). The GFP response relative to DMSO in assay [2] is 106% (inactive); in assay [2] (setting [8]), 105%; in assay [2] (setting [9]), 107%. The GFP response, % of DMSO in assay [4] was 98.7% (inactive); in assay [5], 97.8% (inactive); in assay [5] (setting [6]) it was 99.7%; in assay [5] (setting [7]), 93.4%.
For the molecule `O=[N+]([O-])c1ccc(Sc2nc3ccccc3o2)c([N+](=O)[O-])c1`, the GFP response vs DMSO in assay [1] was 93.5% (inactive); in assay [1] (setting [6]), 93.4%; in assay [1] (setting [7]), 92%; in assay [3], 114% (inactive). The GFP response relative to DMSO in assay [2] was 157% (active); in assay [2] (setting [8]), 151%; in assay [2] (setting [9]), 158%. For the same molecule, the GFP response, % of DMSO in assay [4] was 96% (inactive); in assay [5], 108% (inactive); in assay [5] (setting [6]), 109%; in assay [5] (setting [7]), 100%.
Turning to `COc1ccc(-c2noc(CCCc3ccccc3)n2)cc1OC`, the GFP response vs DMSO in assay [1] is 101% (inactive); in assay [1] (setting [6]) it was 98.7%; in assay [1] (setting [7]), 100%; in assay [3], 104% (inactive). For the same molecule, the GFP response relative to DMSO in assay [2] is 96.2% (inactive); in assay [2] (setting [8]), 98.7%; in assay [2] (setting [9]), 98.3%. Also, the GFP response, % of DMSO was 104% (inactive) in assay [4], 95.2% (inactive) in assay [5], 94.8% in assay [5] (setting [6]) and 96.6% in assay [5] (setting [7]).
On to `COc1cc(NC(=O)c2c(OC)cccc2OC)ccc1NC(=O)c1cc2ccccc2o1`, for which the GFP response vs DMSO in assay [1] was 96% (inactive); in assay [1] (setting [6]), 95.5%; in assay [1] (setting [7]), 96.5%; in assay [3], 102% (inactive). Also, the GFP response relative to DMSO in assay [2] was 109% (inactive); in assay [2] (setting [8]) it was 104%; in assay [2] (setting [9]), 108%. Also, the GFP response, % of DMSO in assay [4] was 95.4% (inactive); in assay [5] it was 96.4% (inactive); in assay [5] (setting [6]), 98.3%; in assay [5] (setting [7]), 93.3%.
For the molecule `CCN(Cc1ccccc1)S(=O)(=O)c1ccc(C(=O)Nc2nnc(-c3ccccc3OC)o2)cc1`, the GFP response vs DMSO in assay [1] was 98.4% (inactive); in assay [1] (setting [6]), 98.6%; in assay [1] (setting [7]) it was 98.4%; in assay [3], 102% (inactive). Besides, the GFP response relative to DMSO was 94.1% (inactive) in assay [2], 92.8% in assay [2] (setting [8]) and 94% in assay [2] (setting [9]). Further, the GFP response, % of DMSO is 96.4% (inactive) in assay [4], 98.3% (inactive) in assay [5], 97.2% in assay [5] (setting [6]) and 99.7% in assay [5] (setting [7]).
Regarding `CCOC(=O)Cc1csc(NC(=O)COc2ccc(N(C)S(=O)(=O)c3cccs3)cc2)n1`, the GFP response vs DMSO is 95% (inactive) in assay [1], 94.9% in assay [1] (setting [6]), 92% in assay [1] (setting [7]) and 105% (inactive) in assay [3]. Besides, the GFP response relative to DMSO in assay [2] is 102% (inactive); in assay [2] (setting [8]), 101%; in assay [2] (setting [9]) it was 98.3%. The GFP response, % of DMSO was 96.6% (inactive) in assay [4], 95.5% (inactive) in assay [5], 97.2% in assay [5] (setting [6]) and 95% in assay [5] (setting [7]).
In the case of `O=C(Nc1nc(-c2ccc(Cl)s2)cs1)c1cccs1`, the GFP response vs DMSO in assay [1] is 93.8% (inactive); in assay [1] (setting [6]), 91%; in assay [1] (setting [7]), 93.7%; in assay [3], 97.2% (inactive). Moreover, the GFP response relative to DMSO is 113% (inactive) in assay [2], 107% in assay [2] (setting [8]) and 119% in assay [2] (setting [9]). Further, the GFP response, % of DMSO in assay [4] is 98.8% (inactive); in assay [5], 83.3% (inactive); in assay [5] (setting [6]) it was 85.2%; in assay [5] (setting [7]), 82.6%.
Turning to `CCOC(=O)c1ccc(NC(=O)CCc2nc(-c3ccccc3Cl)no2)cc1`, the GFP response vs DMSO was 101% (inactive) in assay [1], 100% in assay [1] (setting [6]), 102% in assay [1] (setting [7]) and 108% (inactive) in assay [3]. Further, the GFP response relative to DMSO in assay [2] is 103% (inactive); in assay [2] (setting [8]), 101%; in assay [2] (setting [9]), 103%. The GFP response, % of DMSO is 97.5% (inactive) in assay [4], 101% (inactive) in assay [5], 102% in assay [5] (setting [6]) and 98% in assay [5] (setting [7]).
`COc1cc(C(=O)ON=C2C3CC4CC(C3)CC2C4)cc(OC)c1OC`: the GFP response vs DMSO is 97.4% (inactive) in assay [1], 97.6% in assay [1] (setting [6]), 95.6% in assay [1] (setting [7]) and 107% (inactive) in assay [3]. Further, the GFP response relative to DMSO in assay [2] was 108% (inactive); in assay [2] (setting [8]), 102%; in assay [2] (setting [9]), 111%. Moreover, the GFP response, % of DMSO was 61.1% (inactive) in assay [4], 145% (inactive) in assay [5], 136% in assay [5] (setting [6]) and 147% in assay [5] (setting [7]).
As for `COc1cccc(CC(=O)OC(C)C(=O)Nc2ncc(Cl)cc2Cl)c1` (stereo unspecified), the GFP response vs DMSO was 101% (inactive) in assay [1], 99.8% in assay [1] (setting [6]), 101% in assay [1] (setting [7]) and 102% (inactive) in assay [3]. The GFP response relative to DMSO in assay [2] was 96.2% (inactive); in assay [2] (setting [8]), 97.2%; in assay [2] (setting [9]) it was 97.2%. The GFP response, % of DMSO was 91.1% (inactive) in assay [4], 97.8% (inactive) in assay [5], 98.1% in assay [5] (setting [6]) and 95.5% in assay [5] (setting [7]).
As to `CC1CC2=C(CC1/C=N/NC(N)=S)C(C)(C)CCC2` (stereo unspecified), the GFP response vs DMSO in assay [1] was 96.4% (inactive); in assay [1] (setting [6]), 92.7%; in assay [1] (setting [7]) it was 95.3%; in assay [3] it was 107% (inactive). In addition, the GFP response relative to DMSO in assay [2] was 110% (inactive); in assay [2] (setting [8]) it was 106%; in assay [2] (setting [9]), 113%. The GFP response, % of DMSO in assay [4] is 97.5% (inactive); in assay [5], 91.5% (inactive); in assay [5] (setting [6]), 88.4%; in assay [5] (setting [7]), 90.7%.
With `O=[N+]([O-])c1cc(CN2CCN(c3cccc(C(F)(F)F)c3)CC2)c2cccnc2c1O`, the GFP response vs DMSO in assay [1] was 112% (inactive); in assay [1] (setting [6]), 96.4%; in assay [1] (setting [7]), 104%; in assay [3], 145% (inactive). Further, the GFP response relative to DMSO in assay [2] was 234% (active); in assay [2] (setting [8]), 229%; in assay [2] (setting [9]), 216%. The GFP response, % of DMSO is 116% (inactive) in assay [4], 138% (inactive) in assay [5], 117% in assay [5] (setting [6]) and 131% in assay [5] (setting [7]).
As to `Cc1ccc2[nH]c3c(=O)n(CC(=O)N4CCN(C)CC4)ncc3c2c1`, the GFP response vs DMSO was 95% (inactive) in assay [1], 93.4% in assay [1] (setting [6]), 96.2% in assay [1] (setting [7]) and 98.3% (inactive) in assay [3]. For the same molecule, the GFP response relative to DMSO in assay [2] was 95.4% (inactive); in assay [2] (setting [8]), 96%; in assay [2] (setting [9]) it was 96.1%. The GFP response, % of DMSO in assay [4] is 99.3% (inactive); in assay [5], 101% (inactive); in assay [5] (setting [6]) it was 103%; in assay [5] (setting [7]), 101%.
For `O=C(c1ccccc1F)N1CCN(c2ccccc2)CC1`, the GFP response vs DMSO in assay [1] is 97% (inactive); in assay [1] (setting [6]), 97.9%; in assay [1] (setting [7]), 97.6%; in assay [3], 105% (inactive). Also, the GFP response relative to DMSO is 99.2% (inactive) in assay [2], 101% in assay [2] (setting [8]) and 98.3% in assay [2] (setting [9]). Further, the GFP response, % of DMSO in assay [4] is 95.2% (inactive); in assay [5] it was 98.3% (inactive); in assay [5] (setting [6]), 101%; in assay [5] (setting [7]), 98.5%.

The values above are taken from PubChem BioAssay.
